Format in all cases: functional
Assay [1] relates to Aspergillus niger. Put plainly: Antifungal activity against Aspergillus niger MTCC 344 at 100 ug/ml after 48 hrs by agar well diffusion method. To be noted: MTCC 344, 48 h, read-out: IZ. Put shortly: (§1)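 Test samples and DMSO controls incubated at 27 °C for 48 h. Inhibition zone diameter measured in mm. Three to four replicates per treatment.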
The subject of assay [2] is Bacillus subtilis. Briefly: Antibacterial activity against Bacillus subtilis MTCC 441 by broth dilution method. Put shortly: (§2)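 Broth dilution per NCCL standards; all phosphorus ylides and conjugated alkynes tested in vitro.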
In assay [3] the test system is Saccharomyces cerevisiae. Briefly: Antifungal activity against Saccharomyces cerevisiae MTCC 36 at 100 ug/ml after 48 hrs by agar well diffusion method. The settings on record: MTCC 36, 48 h, read-out: IZ. Put shortly:
as §1

Assay [4] concerns Saccharomyces cerevisiae. Put plainly: Antifungal activity against Saccharomyces cerevisiae MTCC 36 at 50 ug/ml after 48 hrs by agar well diffusion method. To be noted: MTCC 36, 48 h, read-out: IZ. Summed up:
as §1

Assay [5] concerns Klebsiella pneumoniae. Put plainly: Antibacterial activity against Klebsiella pneumoniae MTCC 618 by broth dilution method. Summed up:
as §2

Assay [6] relates to Aspergillus flavus. Briefly: Antifungal activity against Aspergillus flavus MTCC 277 at 50 ug/ml after 48 hrs by agar well diffusion method. The settings on record: MTCC 277, 48 h, read-out: IZ. Summed up:
as §1

Assay [7] has as its system Candida albicans. Put plainly: Antifungal activity against Candida albicans MTCC 227 at 50 ug/ml after 48 hrs by agar well diffusion method. The settings on record: MTCC 227, 48 h, read-out: IZ. Put shortly:
as §1

The test system of assay [8] is Staphylococcus aureus. Briefly: Antibacterial activity against Staphylococcus aureus MTCC 96 by broth dilution method. Summed up:
as §2

For assay [9], the system named is Aspergillus niger. Briefly: Antifungal activity against Aspergillus niger MTCC 344 at 50 ug/ml after 48 hrs by agar well diffusion method. To be noted: MTCC 344, 48 h, read-out: IZ. Summed up:
as §1

Assay [10] concerns Pseudomonas aeruginosa. Briefly: Antibacterial activity against Pseudomonas aeruginosa MTCC 741 by broth dilution method. Summed up: as §2
Assay [11] has as its system Staphylococcus epidermidis. Put plainly: Antibacterial activity against Staphylococcus epidermidis MTCC 435 by broth dilution method. Summed up:
as §2

For assay [12], the system named is Diutina rugosa. Briefly: Antifungal activity against Candida rugosa NCIM 3462 at 50 ug/ml after 48 hrs by agar well diffusion method. The settings on record: NCIM 3462, 48 h, read-out: IZ. Put shortly: as §1
In assay [13] the test system is Escherichia coli. Briefly: Antibacterial activity against Escherichia coli MTCC 443 by broth dilution method. Put shortly:
as §2

Assay [14] relates to Aspergillus flavus. Briefly: Antifungal activity against Aspergillus flavus MTCC 277 at 100 ug/ml after 48 hrs by agar well diffusion method. To be noted: MTCC 277, 48 h, read-out: IZ. Put shortly:
as §1

Assay [15] has as its system Candida albicans. Briefly: Antifungal activity against Candida albicans MTCC 227 at 100 ug/ml after 48 hrs by agar well diffusion method. To be noted: MTCC 227, 48 h, read-out: IZ. Summed up: as §1
Assay [16] relates to Diutina rugosa. Put plainly: Antifungal activity against Candida rugosa NCIM 3462 at 100 ug/ml after 48 hrs by agar well diffusion method. To be noted: NCIM 3462, 48 h, read-out: IZ. Put shortly: as §1

Converted amounts (≈) assume the structure as drawn.

`CCOC(=O)C#Cc1ccc(Cl)nc1`: the zone of inhibition at 100 µg/mL in assay [1] came out at 29 mm; in assay [3], 29 mm; in [14], 25 mm; in assay [15], 20 mm; in [16], 15 mm. Also, the MIC in assay [2] turned out to be 6.25 µg/mL (≈ 29.8 µM); in [5], 6.25 µg/mL (≈ 29.8 µM); in assay [8] it was 1.56 µg/mL (≈ 7.44 µM); in assay [10], 0.78 µg/mL (≈ 3.72 µM); in [11], 50 µg/mL (≈ 239 µM); in assay [13] it was 100 µg/mL (≈ 477 µM). In addition, the zone of inhibition at 50 µg/mL in assay [4] is 25 mm; in assay [6] it was 20 mm; in [7], 15 mm; in assay [9], 25 mm; in assay [12], 10 mm.
With `CCOC(=O)C#CC(C)(C)C`, the zone of inhibition at 100 µg/mL in assay [1], in assay [3], in assay [14], in [15] and in assay [16] was 0 mm throughout. Moreover, the MIC in [2], in assay [5], in assay [8], in assay [10], in assay [11] and in [13] was over 150 µg/mL each time. Further, the zone of inhibition at 50 µg/mL in assay [4], in assay [6], in assay [7], in [9] and in [12] was 0 mm in each case.
Turning to `N#CC#Cc1cc(F)c(Cl)nc1Cl`, the zone of inhibition at 100 µg/mL in [1] amounted to 24 mm; in [3], 10 mm; in assay [14], 25 mm; in assay [15], 16 mm; in [16], 11 mm. For the same molecule, the MIC is 6.25 µg/mL (≈ 29.1 µM) in assay [2]; 12.5 µg/mL (≈ 58.1 µM) in assay [5]; 12.5 µg/mL (≈ 58.1 µM) in assay [8]; 100 µg/mL (≈ 465 µM) in [10]; 25 µg/mL (≈ 116 µM) in assay [11]; 100 µg/mL (≈ 465 µM) in assay [13]. Also, the zone of inhibition at 50 µg/mL in assay [4] worked out at 0 mm; in assay [6] it was 20 mm; in assay [7] it was 11 mm; in assay [9] it was 20 mm; in assay [12] it was 0 mm.
Take `N#CC#Cc1ccc(Cl)nc1`: the zone of inhibition at 100 µg/mL amounted to 43 mm in assay [1]; 10 mm in assay [3]; 47 mm in assay [14]; 40 mm in [15]; 28 mm in assay [16]. Further, the minimal inhibitory concentration (MIC) in assay [2] was 1.56 µg/mL (≈ 9.6 µM); in [5], 3.12 µg/mL (≈ 19.2 µM); in assay [8], 1.56 µg/mL (≈ 9.6 µM); in assay [10], 0.78 µg/mL (≈ 4.8 µM); in assay [11], 6.25 µg/mL (≈ 38.4 µM); in assay [13], 100 µg/mL (≈ 615 µM). Also, the zone of inhibition at 50 µg/mL in [4] was determined as 0 mm; in [6], 44 mm; in assay [7], 35 mm; in assay [9], 39 mm; in assay [12], 33 mm.
Regarding `C[C@@H]1[C@H](O)[C@@H](C)/C=C/C=C/C=C/C=C/C=C/C=C/C=C/[C@H](O[C@@H]2O[C@H](C)[C@@H](O)[C@H](N)[C@@H]2O)C[C@@H]2O[C@](O)(C[C@@H](O)C[C@@H](O)[C@H](O)CC[C@@H](O)C[C@@H](O)CC(=O)O[C@H]1C)C[C@H](O)[C@H]2C(=O)O` [AMPHOTERICIN B], the zone of inhibition at 50 µg/mL in [4] amounted to 22 mm; in [6], 25 mm; in assay [7] it was 23.5 mm; in [9] it was 25 mm; in assay [12], 21 mm.
Take `CC(C)OC(=O)C#Cc1ccc(Cl)nc1`: the zone of inhibition at 100 µg/mL is 23 mm in assay [1]; 17 mm in [3]; 19 mm in [14]; 19 mm in assay [15]; 11 mm in assay [16]. Moreover, the MIC in assay [2] is 50 µg/mL (≈ 224 µM); in assay [5] it was 12.5 µg/mL (≈ 55.9 µM); in assay [8], 1.56 µg/mL (≈ 6.97 µM); in [10] it was 1.56 µg/mL (≈ 6.97 µM); in assay [11] it was 1.56 µg/mL (≈ 6.97 µM); in assay [13] it was 100 µg/mL (≈ 447 µM). Besides, the zone of inhibition at 50 µg/mL is 11 mm in assay [4]; 12 mm in assay [6]; 13 mm in assay [7]; 17 mm in assay [9]; 0 mm in [12].
Turning to `CCOC(=O)C#Cc1ccccc1C`, the zone of inhibition at 100 µg/mL in assay [1], in assay [3], in assay [14], in assay [15] and in assay [16] was 0 mm each time. Also, the MIC in [2], in [5], in assay [8], in assay [10], in assay [11] and in [13] was over 150 µg/mL in each case. For the same molecule, the zone of inhibition at 50 µg/mL in assay [4], in assay [6], in assay [7], in assay [9] and in assay [12] was 0 mm in each case.
Take `N#CC#Cc1cccnc1Cl`: the zone of inhibition at 100 µg/mL is 30 mm in assay [1]; 11 mm in assay [3]; 39 mm in assay [14]; 28 mm in [15]; 29 mm in assay [16]. Also, the MIC in [2] came out at 3.12 µg/mL (≈ 19.2 µM); in assay [5], 12.5 µg/mL (≈ 76.9 µM); in assay [8] it was 6.25 µg/mL (≈ 38.4 µM); in assay [10], 0.78 µg/mL (≈ 4.8 µM); in assay [11], 50 µg/mL (≈ 308 µM); in assay [13], 100 µg/mL (≈ 615 µM). Further, the zone of inhibition at 50 µg/mL came out at 0 mm in [4]; 35 mm in assay [6]; 23 mm in assay [7]; 26 mm in assay [9]; 23 mm in assay [12].
In the case of `CC(C)OC(=O)C(C(=O)C(C)(C)C)=P(c1ccccc1)(c1ccccc1)c1ccccc1`, the zone of inhibition at 100 µg/mL in assay [1], in [3], in assay [14], in [15] and in assay [16] was 0 mm throughout. Further, the MIC in assay [2], in assay [5], in [8], in [10], in assay [11] and in assay [13] was over 150 µg/mL throughout.
For the molecule `Cc1ccccc1C#CC#N`, the zone of inhibition at 100 µg/mL in [1], in assay [3], in assay [14], in assay [15] and in [16] was 0 mm each time. The MIC in [2], in assay [5], in [8], in assay [10], in assay [11] and in assay [13] was over 150 µg/mL each time. Also, the zone of inhibition at 50 µg/mL in [4], in assay [6], in [7], in assay [9] and in [12] was 0 mm throughout.

(Values after ChEMBL document CHEMBL2424522, “Demonic axe-like conjugated alkynes in combating microbes” (2013).)
